Reference: ChEMBL document CHEMBL5724801, “EUbOPEN Chemogenomics Library - Multiplex” (2024)
Several values for one entry are separate records, joined by “and”; a condition that tells them apart may be missing. Equal entries are not always repeated.

System: HEK-293T
Test: Multiplex assay against HEK293T
Type: toxicity, cell-based
Conditions: human
How it was run: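 Compound was added to live cells that had been stained at seeding with Hoechst33342, BioTracker Green Microtubule Cytoskeleton Dye, MitoTracker Red and Annexin V Alexa Fluor 680, and imaging followed on a CQ1 microscope at 37°C and 5% CO2. CellPathfinder machine-learning gating divided cells into Hoechst high-intensity objects or normal cells, normal cells into healthy, pyknosed or fragmented nuclei, and pyknosed cells into mitotic or apoptotic. Tubulin, mitochondrial-mass and membrane-permeability phenotypes are per cents of healthy-nucleus cells.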

[1] = 12 h, 1 µM, compound concentration 1 uM
[2] = 12 h, 10 µM, compound concentration 10 uM
[3] = 24 h, 1 µM, compound concentration 1 uM
[4] = 24 h, 10 µM, compound concentration 10 uM
[5] = 48 h, 1 µM, compound concentration 1 uM
[6] = 48 h, 10 µM, compound concentration 10 uM

With `CNc1nc(NCc2ncccn2)c2c(-c3ccc4ncccc4c3)c[nH]c2n1` the “Population Apoptotic (%)” value [1] was 9.22% and 10.1%, the “Population Fragmented Nuclei (%)” value [1] was 2.26% and 3.88% and the “Population Hoechst High Intensity Objects (%)” value [1] was 0.25% and 0%. For the same compound, the “Population Membrane Permeable-Phenotype (%)” value [1] was 0.81% and 0%, the “Population Mitotic Cells (%)” value [1] was 90.78% and 89.9% and the “Population Normal (%)” value [1] was 99.75% and 100%. For the same compound, the “Population Pyknosed Nuclei (%)” value [1] was 35.43% and 76.74%, the “Population Apoptotic (%)” value [2] was 13.38% and 23.23% and the “Population Fragmented Nuclei (%)” value [2] was 2.88% and 3.98%. For the same compound, the “Population Hoechst High Intensity Objects (%)” value [2] was 0.64% and 0%, the “Population Membrane Permeable-Phenotype (%)” value [2] was 0% and the “Population Mitotic Cells (%)” value [2] was 86.62% and 76.77%. The “Population Normal (%)” value [2] was 99.36% and 100%, the “Population Pyknosed Nuclei (%)” value [2] was 45.51% and 88.07% and the “Population Tubulin-Different-Phenotype (%)” value [2] was 20.5% and 42.86%. For the same compound, the “Total Cell Count” value [2] was 314 and 176, the “Population Apoptotic (%)” value [3] was 7.44% and 13.04% and the “Population Fragmented Nuclei (%)” value [3] was 1.55% and 3.01%. For the same compound, the “Population Healthy Nuclei (%)” value [3] was 79.72% and 45.11%, the “Population Hoechst High Intensity Objects (%)” value [3] was 0.15% and 0% and the “Population Membrane Permeable-Phenotype (%)” value [3] was 0.78% and 0%. For the same compound, the “Population Mitochondria Different-Phenotype (%)” value [3] was 15.34% and 13.33%, the “Population Mitotic Cells (%)” value [3] was 92.56% and 86.96% and the “Population Normal (%)” value [3] was 99.85% and 100%. The “Population Pyknosed Nuclei (%)” value [3] was 18.73% and 51.88%, the “Population Tubulin-Different-Phenotype (%)” value [3] was 9.13% and 10% and the “Population Apoptotic (%)” value [4] was 21.74% and 18.6%. The “Population Fragmented Nuclei (%)” value [4] was 2.16% and 2.65%, the “Population Healthy Nuclei (%)” value [4] was 75.72% and 29.1% and the “Population Hoechst High Intensity Objects (%)” value [4] was 0%. For the same compound, the “Population Membrane Permeable-Phenotype (%)” value [4] was 2.22% and 7.27%, the “Population Mitochondria Different-Phenotype (%)” value [4] was 39.37% and 32.73% and the “Population Mitotic Cells (%)” value [4] was 78.26% and 81.4%. The “Population Normal (%)” value [4] was 100%, the “Population Tubulin-Different-Phenotype (%)” value [4] was 28.89% and 25.45% and the “Total Cell Count” value [4] was 416 and 189. The “Population Fragmented Nuclei (%)” value [5] was 3.92% and 2.35%, the “Population Healthy Nuclei (%)” value [5] was 88.02% and 64.71% and the “Population Hoechst High Intensity Objects (%)” value [5] was 0% and 0.58%. For the same compound, the “Population Membrane Permeable-Phenotype (%)” value [5] was 3.68% and 0.91%, the “Population Mitochondria Different-Phenotype (%)” value [5] was 13.1% and 22.73% and the “Population Mitotic Cells (%)” value [5] was 93.46% and 80.36%. The “Population Normal (%)” value [5] was 100% and 99.42%, the “Population Apoptotic (%)” value [6] was 10.91% and 21.43% and the “Population Fragmented Nuclei (%)” value [6] was 4.49% and 5.56%. The “Population Healthy Nuclei (%)” value [6] was 86.38% and 55.56%, the “Population Hoechst High Intensity Objects (%)” value [6] was 0% and 2.7% and the “Population Membrane Permeable-Phenotype (%)” value [6] was 2.12% and 5%. The “Population Mitochondria Different-Phenotype (%)” value [6] was 57.5% and 60%, the “Population Mitotic Cells (%)” value [6] was 89.09% and 78.57% and the “Population Normal (%)” value [6] was 100% and 97.3%.

`Cl.Clc1cc2cc(c1)-c1cnn3ccc(nc13)NCCOCCO2` was tested, and the “Population Apoptotic (%)” value [1] was 7.52% and 9.38%, the “Population Fragmented Nuclei (%)” value [1] was 1.41% and 6.41% and the “Population Hoechst High Intensity Objects (%)” value [1] was 0%. For the same compound, the “Population Membrane Permeable-Phenotype (%)” value [1] was 0.46% and 0%, the “Population Mitochondria Different-Phenotype (%)” value [1] was 39.63% and 22.22% and the “Population Mitotic Cells (%)” value [1] was 92.48% and 90.62%. For the same compound, the “Population Normal (%)” value [1] was 100%, the “Population Pyknosed Nuclei (%)” value [1] was 37.46% and 82.05% and the “Total Cell Count” value [1] was 355 and 156. The “Population Apoptotic (%)” value [2] was 20.33% and 8.33%, the “Population Fragmented Nuclei (%)” value [2] was 2.02% and 1.83% and the “Population Healthy Nuclei (%)” value [2] was 56.57% and 25%. For the same compound, the “Population Hoechst High Intensity Objects (%)” value [2] was 0% and 0.61%, the “Population Membrane Permeable-Phenotype (%)” value [2] was 1.19% and 2.44% and the “Population Mitochondria Different-Phenotype (%)” value [2] was 35.71% and 26.83%. The “Population Mitotic Cells (%)” value [2] was 79.67% and 91.67%, the “Population Normal (%)” value [2] was 100% and 99.39% and the “Population Pyknosed Nuclei (%)” value [2] was 41.41% and 73.17%. The “Total Cell Count” value [2] was 297 and 165, the “Population Apoptotic (%)” value [3] was 18.58% and 9.43% and the “Population Fragmented Nuclei (%)” value [3] was 0.93% and 4.73%. The “Population Hoechst High Intensity Objects (%)” value [3] was 0%, the “Population Membrane Permeable-Phenotype (%)” value [3] was 1.19% and 0% and the “Population Mitochondria Different-Phenotype (%)” value [3] was 17.58% and 22.86%. For the same compound, the “Population Mitotic Cells (%)” value [3] was 81.42% and 90.57%, the “Population Normal (%)” value [3] was 100% and the “Population Tubulin-Different-Phenotype (%)” value [3] was 11.16% and 5.71%. The “Population Apoptotic (%)” value [4] was 25.26% and 16.38%, the “Population Fragmented Nuclei (%)” value [4] was 2.17% and 2.23% and the “Population Healthy Nuclei (%)” value [4] was 72.01% and 32.96%. For the same compound, the “Population Hoechst High Intensity Objects (%)” value [4] was 0%, the “Population Membrane Permeable-Phenotype (%)” value [4] was 0.75% and 0% and the “Population Mitochondria Different-Phenotype (%)” value [4] was 30.19% and 10.17%. The “Population Mitotic Cells (%)” value [4] was 74.74% and 83.62%, the “Population Normal (%)” value [4] was 100% and the “Population Pyknosed Nuclei (%)” value [4] was 25.82% and 64.8%. The “Population Tubulin-Different-Phenotype (%)” value [4] was 9.81% and 5.08%, the “Total Cell Count” value [4] was 368 and 179 and the “Population Fragmented Nuclei (%)” value [5] was 3.48% and 1.96%. The “Population Healthy Nuclei (%)” value [5] was 87.01% and 64.71%, the “Population Hoechst High Intensity Objects (%)” value [5] was 0% and 0.97% and the “Population Membrane Permeable-Phenotype (%)” value [5] was 5.92% and 3.03%. The “Population Mitochondria Different-Phenotype (%)” value [5] was 15.1% and 25%, the “Population Mitotic Cells (%)” value [5] was 97.71% and 83.82% and the “Population Normal (%)” value [5] was 100% and 99.03%. For the same compound, the “Population Apoptotic (%)” value [6] was 16.05% and 15.07%, the “Population Fragmented Nuclei (%)” value [6] was 3.95% and 2.66% and the “Population Healthy Nuclei (%)” value [6] was 86.64% and 69.58%. For the same compound, the “Population Hoechst High Intensity Objects (%)” value [6] was 0.12% and 0.75%, the “Population Membrane Permeable-Phenotype (%)” value [6] was 3.08% and 0% and the “Population Mitochondria Different-Phenotype (%)” value [6] was 26.54% and 19.13%. For the same compound, the “Population Mitotic Cells (%)” value [6] was 83.95% and 84.93%, the “Population Normal (%)” value [6] was 99.88% and 99.25% and the “Population Pyknosed Nuclei (%)” value [6] was 9.41% and 27.76%.
